Assay outcomes from PubChem.
ERa SRC1 inh – ERα–SRC-1 coactivator interaction inhibitors, primary screen, biochemical, TR-FRET, ERα LBD, estradiol-bound; inhibition, % at 25.6 µM; AID 629, 2007; 1.7% of 86,000 active; TR-FRET ER-alpha LBD / SRC-1 peptide; Estrogen receptor (Homo sapiens), P03372; in the data active = inhibition above about 50%;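 note: 0% = receptor plus peptide control and 100% = peptide only without receptor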
Target sequence (P03372 whole entry, looked up, the tested form may be a part): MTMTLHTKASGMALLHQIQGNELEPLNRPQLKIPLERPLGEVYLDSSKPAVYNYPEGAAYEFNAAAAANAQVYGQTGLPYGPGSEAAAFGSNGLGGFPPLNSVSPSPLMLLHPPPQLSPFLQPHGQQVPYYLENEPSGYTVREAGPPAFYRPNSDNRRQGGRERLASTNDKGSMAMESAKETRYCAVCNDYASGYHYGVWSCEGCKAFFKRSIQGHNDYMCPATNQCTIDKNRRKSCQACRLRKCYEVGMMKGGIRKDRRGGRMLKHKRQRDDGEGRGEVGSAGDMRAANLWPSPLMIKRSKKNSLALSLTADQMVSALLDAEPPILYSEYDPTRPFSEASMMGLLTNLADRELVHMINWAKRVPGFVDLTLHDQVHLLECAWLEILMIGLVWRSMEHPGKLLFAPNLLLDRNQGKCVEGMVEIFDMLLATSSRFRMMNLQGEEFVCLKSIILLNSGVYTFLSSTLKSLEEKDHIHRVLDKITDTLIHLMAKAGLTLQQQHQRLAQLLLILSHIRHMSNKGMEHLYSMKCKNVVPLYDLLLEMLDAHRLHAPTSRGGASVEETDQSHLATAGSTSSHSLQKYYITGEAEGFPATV
BAP1 block – inhibitors of BAP1 deubiquitinase, primary screen, biochemical, Ub-AMC fluorescence, kinetic | Ubiquitin carboxyl-terminal hydrolase BAP1 (Homo sapiens), Q92560 | recombinant BAP1, Ub-AMC hydrolysis fluorescence kinetic; hits give low values | calls only at 20 µM | 0.48% of 72,000 active | AID 436, 2006;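 active = activity remaining at or below 50% of control, provided the compound also passes the data quality filters; inactive = the rest, including low values that fail the filters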;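 note: 100% = DMSO wells rate and 0% = substrate alone blank rate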
SF-1 act – activators of human SF-1, primary screen, cell-based, CHO-K1, Gal4-SF-1 LBD, luciferase luminescence | CHO-K1 Gal4-SF-1 LBD luciferase reporter; % increase over DMSO SF-1-specific signal | 1.9% of 65,000 active | activation, % at 10 µM;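 active = activation above the mean activation of all tested compounds plus 3 SD, cut at about 50% in these data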
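Assay system – CHO-K1 cells with Gal4–hSF-1 LBD chimera plus Gal4-driven luciferase · Quantity – 4,000 cells per well · Times – compound added 1 h post-seeding, 20 h exposure at 37 °C, 5% CO2 · Measured by – luciferase light emission · Benchmarks – DMSO and mock-transfected background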
RORa activator – activators of orphan receptor RORA, primary screen, cell-based, luminescence; Nuclear receptor ROR-alpha (Homo sapiens), P35398; 1.5% of 65,000 active; CHO-K1 Gal4-RORA LBD luciferase reporter; percent increase over mock-subtracted basal signal; activation, % at 10 µM; AID 560, 2006;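 active = activation above the mean of all tested compounds plus 3 SD, cut at about 49% in these data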;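 note: 0% = DMSO-treated RORA cells and 100% = added signal equal to DMSO minus mock-transfected cells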
ERa SRC1 pot – enhancers of ERα–SRC-1 coactivator binding, primary screen, biochemical, TR-FRET, ERα LBD, low estradiol; Estrogen receptor (Homo sapiens), P03372; TR-FRET ERalpha-LBD/SRC-Cy5 coactivator binding, 2 h; 100 = basal binding, no effect; coactivator binding (% of control), % at 25.6 µM; 1.3% of 86,000 active; AID 639, 2007; in the data active = activity above about 200%;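 note: binding measured in presence of low estradiol as agonist stimulus; 0% = peptide alone without receptor and 100% = receptor with peptide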
ERb SRC1 inh – inhibitors of ERβ-SRC1 coactivator interaction, primary screen, biochemical, TR-FRET, ERβ LBD, SRC-1 peptide; Estrogen receptor beta (Homo sapiens), Q92731; AID 633, 2007; 1.3% of 86,000 active; TR-FRET ER-beta LBD / SRC1-Cy5 peptide binding; receptor agonist-loaded with 1 µM estradiol; inhibition, % at 25.6 µM;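 active = compounds whose percent inhibition of the receptor-coactivator binding signal exceeds about 50% in the single-dose screen, limit read from the data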;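 note: 0% = receptor plus peptide wells without compound and 100% = peptide-only wells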
* hit, by the source's call; i = inactive; . = no result shown; [ ] = another dose, or the depositor's remark. Shown are actives, neighbours in structure and some others; about 5.1% of the full set was active somewhere.

SMILES	ERa SRC1 inh	BAP1 block	SF-1 act	RORa activator	ERa SRC1 pot	ERb SRC1 inh
O=c1c(-c2ccc(F)cc2)coc2cc(O)ccc12	0	i	63*	84*	66	-6
CCOC(=O)C1=C(c2ccccc2)NC(=O)NC1c1ccccc1Cl (configuration not stated)	.	i	.	.	.	.
O=C(Nc1ncc(Cc2ccccc2)s1)C1CCCO1 (configuration not stated)	-6	i	37	55*	105	-6
CC(C)(C)OC(=O)N1CCC(c2cc(=O)n3[nH]cc(C(=O)NC4CCCC4)c3n2)CC1	8	.	.	.	86	-5
CN1CCc2c(sc3c2C(=O)NC(c2cn(Cc4ccccc4)c4ccccc24)N3)C1 (configuration not stated)	90*[fluorescence artefact?]	i	-2	-20	14	64*[fluorescence artefact?]
Cc1nnc(NC(=O)c2ccc(-c3cccc(C(F)(F)F)c3)o2)s1	44	.	-3	-10	288*	46
N#Cc1c(N)nc(SCC(=O)NC2CCCCC2)c(C#N)c1-c1ccc(Cl)cc1	66*[fluorescence artefact?]	i	-6	-16	122	51*[fluorescence artefact?]
O=C(NCc1ccccn1)Nc1cccc(Cl)c1	3	i	63*	38	87	4
CCCSc1nc2c(c(=O)[nH]c(=O)n2C)n1Cc1ccc(C)cc1	67*[fluorescence artefact?]	i	-2	25	119	33
COCCNC(=O)c1cc2ncc(Br)cn2n1	46	.	.	.	72	39
C[C@H](NC(=O)c1ccco1)C(=O)Nc1ccc(S(=O)(=O)N2CCCC2)cc1	-1	.	.	.	113	8
O=C(CSc1nc(-c2ccco2)cc(C(F)(F)F)n1)N1CCN(c2ccc(Cl)cc2)CC1	-16	.	.	.	121	-10
Cc1nc(N2CCN(S(=O)(=O)c3ccc(F)cc3)CC2)c2c(C)c(C)sc2n1	5	i	27	-8	111	-1
COc1ccccc1NC(=O)c1sc2nc(-c3ccco3)ccc2c1N	45	i	24	-11	17	46
Cc1ccc(-c2nn(CC(=O)Nc3ccc4c(c3)nc3n4CCOC3)c(=O)c3ccccc23)cc1	67*[fluorescence artefact?]	i	4	-18	165	54*[fluorescence artefact?]
CC1CCCC(C)N1C(=O)Nc1cccc(Cl)c1 (configuration not stated)	22	i	-14	6	84	53*
Cn1c(SCc2ccc(C#N)cc2Cl)nc2ccccc21	6	i	37	82*	101	4
O=C(O)CNc1ncnc2c1oc1ccccc12	.	i	.	.	.	.
COC(=O)c1ccc(N2C(=O)CC(SCCN)C2=O)cc1 (configuration not stated)	8	i	42	51*	134	1
Cc1noc(C)c1C(=O)OCC(=O)c1cc(C)n(Cc2ccccc2Cl)c1C	-7	.	29	49*	84	-4
O=C(c1cccc(Cl)c1)N1CCN(c2ccc(F)cc2)CC1	.	i	.	.	.	.
Cc1ccc(N=Cc2cccc(O)c2O)c(C)c1	.	i	-2	-20	.	.
COc1ccc(CCNC(=O)Cn2nnc(-c3ccc(N4CCOCC4)cc3)n2)cc1OC	5	i	24	26	116	-7
CCOC(=O)c1nn(-c2ccc(Cl)cc2)c2nc(CC)c(C#N)c(=O)n12	12	.	.	.	202*	3
Cc1ccccc1C(=O)Nc1ccc2nc(NC(=O)c3ccccc3C)sc2c1	.	i	.	.	.	.
SMILES	ERa SRC1 inh	BAP1 block	SF-1 act	RORa activator	ERa SRC1 pot	ERb SRC1 inh
CCOC(=O)c1[nH]c(C)c(C(=O)N2CCN(C(=O)OCC)CC2)c1CC	99*[fluorescence artefact?]	i	7	-14	114	-4
COc1ccc(NS(=O)(=O)c2ccc(N)c(C(=O)O)c2)cc1	57*[fluorescence artefact?]	i	-2	-2	69	19
CCOc1cccc(-c2nnc3sc(-c4ccco4)nn23)c1	2	i	-7	-21	244*	2
CC(C)(C)NC(=O)/C=N/O	3	i	-2	-14	102	99*[fluorescence artefact?]
O=C(NCc1ccco1)c1nn2c(C(F)(F)F)cc(-c3cccs3)nc2c1Br	59*	.	.	.	157	44
O=C(Cn1c(=O)oc2cc(S(=O)(=O)N3CCCC3)ccc21)Nc1cccc(C(F)(F)F)c1	60*[fluorescence artefact?]	i	-6	-40	234*[fluorescence artefact?]	-5
CSc1ccc(S(=O)(=O)Nc2c(C)cccc2C)cc1	55*	i	-5	-10	41	30
COc1ccccc1C1Oc2ccccc2C2CC(c3ccc(Cl)cc3)=NN21 (configuration not stated)	.	i	.	.	.	.
O=S(=O)(Nc1ccc(-c2nc3cccnc3s2)cc1)c1cccs1	24	.	45	34	175	22
COc1cc(NC(=O)c2ccccc2)c(OC)cc1NC(C)=O	-45	i	-1	5	88	-4
CCOC(=O)c1c(C)[nH]c2c1cc(O)c1ccccc12	9	.	.	.	76	21
CC12CCC(C(=O)N3CCCC3)(CC1=O)C2(C)C (configuration not stated)	.	i	.	.	.	.
O=C(Oc1ccc(OC(=O)c2ccc3c(c2)C(=O)N(c2ccccn2)C3=O)cc1)c1ccc2c(c1)C(=O)N(c1ccccn1)C2=O	.	i	.	.	.	.
COc1ccc(-c2csc(NC(=O)C3CCCO3)n2)cc1 (configuration not stated)	-3	i	64*	17	122	-6
Cc1oc(-c2ccccc2)nc1C(=O)Nc1nccs1	52*[fluorescence artefact?]	i	21	17	91	37
O=C(COC(=O)CCS(=O)(=O)c1ccc(Cl)cc1)Nc1ncc(Cl)cc1Cl	-5	.	-1	16	101	0
Cc1ccc(NC(=O)COc2ccc(-n3cnnn3)cc2)cc1C	74*[fluorescence artefact?]	.	.	.	52	69*
CS(=O)(=O)N1CCN(c2ccc(NC(=O)C(c3ccccc3)c3ccccc3)cc2)CC1	-14	.	.	.	90	-28
Cc1ccc2cc(CN(CC3CCCO3)C(=O)c3ccco3)c(=O)[nH]c2c1C (configuration not stated)	-9	i	15	2	116	54*
O=C(Nc1ccc2c(c1)OCO2)c1cc2ncc(Br)cn2n1	77*[fluorescence artefact?]	.	0	-1	71	67*[fluorescence artefact?]
COC(=O)C1=CNC=C(C(=O)OC)C1c1ccc(C)s1	.	i	.	.	.	.
CCCn1cnc2cc(NCc3cccc(OC)c3O)ccc21	-8	i	2	-1	105	6
